The results in this text go back to ChEMBL document CHEMBL1821564, “3-Acetyl-2,5-diaryl-2,3-dihydro-1,3,4-oxadiazoles: a new scaffold for the selective inhibition of monoamine oxidase B” (J Med Chem, 2011).

Data set [1] addresses T1, Amine oxidase [flavin-containing] B (Homo sapiens, UniProt P27338).
T1 sequence (P27338 whole entry): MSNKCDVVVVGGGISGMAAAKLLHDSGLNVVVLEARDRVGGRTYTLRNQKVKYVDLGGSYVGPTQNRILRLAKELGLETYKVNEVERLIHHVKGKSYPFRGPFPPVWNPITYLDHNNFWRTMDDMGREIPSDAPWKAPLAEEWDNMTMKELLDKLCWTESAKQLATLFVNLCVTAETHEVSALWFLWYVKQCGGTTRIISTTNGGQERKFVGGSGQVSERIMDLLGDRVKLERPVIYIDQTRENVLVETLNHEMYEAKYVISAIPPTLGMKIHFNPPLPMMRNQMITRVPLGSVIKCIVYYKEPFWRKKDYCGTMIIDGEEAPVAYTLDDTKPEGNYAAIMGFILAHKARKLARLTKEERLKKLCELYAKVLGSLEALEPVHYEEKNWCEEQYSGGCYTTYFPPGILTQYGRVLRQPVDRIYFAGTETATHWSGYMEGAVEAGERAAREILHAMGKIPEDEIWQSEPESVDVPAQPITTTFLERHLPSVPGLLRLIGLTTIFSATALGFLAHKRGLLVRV
The data set is described as follows: Inhibition of human recombinant MAO-B expressed in BTI-TN-5B1-4 insect cells at 100 uM using p-tyramine substrate by Amplex Red MAO assay. The following applies: bti-tn-5b1-4, 100 µM. In a few lines:
(§1)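 Microsomal hMAO-A or hMAO-B from baculovirus-infected BTI-TN-5B1-4 insect cells, with p-tyramine substrate. H2O2 production was read with the Amplex Red reagent. Highest concentration tested was 100 μM, limited by precipitation. Compounds were checked for no direct reaction with Amplex Red. IC50 is the mean ± SEM of five experiments.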

The target in data set [2] is T2, Amine oxidase [flavin-containing] A (Homo sapiens, UniProt P21397).
T2 sequence (P21397 whole entry): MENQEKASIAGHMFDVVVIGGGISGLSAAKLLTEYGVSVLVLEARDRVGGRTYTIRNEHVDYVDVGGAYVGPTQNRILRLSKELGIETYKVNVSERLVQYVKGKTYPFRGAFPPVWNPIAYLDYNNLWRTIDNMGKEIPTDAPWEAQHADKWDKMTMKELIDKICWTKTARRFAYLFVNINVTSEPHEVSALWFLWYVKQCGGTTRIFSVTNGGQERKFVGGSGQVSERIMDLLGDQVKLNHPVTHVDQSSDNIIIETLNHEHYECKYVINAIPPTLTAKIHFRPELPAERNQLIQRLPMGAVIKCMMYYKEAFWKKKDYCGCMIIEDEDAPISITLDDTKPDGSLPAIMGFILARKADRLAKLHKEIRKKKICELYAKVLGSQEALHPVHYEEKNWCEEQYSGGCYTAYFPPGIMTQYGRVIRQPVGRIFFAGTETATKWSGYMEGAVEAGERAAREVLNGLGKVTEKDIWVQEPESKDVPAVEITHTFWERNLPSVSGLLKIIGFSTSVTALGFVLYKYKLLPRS
The data set can be described thus: Inhibition of human recombinant MAO-A activity expressed in BTI-TN-5B1-4 insect cells at 100 uM using p-tyramine substrate by Amplex Red MAO assay. The conditions noted are these: bti-tn-5b1-4, 100 µM. In a few lines:
as §1

The species named for data set [3] is Homo sapiens. The data set can be described thus: Selectivity index, ratio of IC50 for human recombinant MAO-A to IC50 for human recombinant MAO-B.
Data set [4] concerns the target T1, Amine oxidase [flavin-containing] B. The data set is described as follows: Inhibition of human recombinant MAO-B expressed in BTI-TN-5B1-4 insect cells using p-tyramine substrate by Amplex Red MAO assay. In outline:
as §1

On to `CC(=O)N1N=C(c2ccc(Br)cc2)O[C@H]1c1ccc(Cl)cc1`, for which the “inhibition (INH)” value in data set [1] and in data set [2] was “Not Active” throughout.

For `CC(=O)N1N=C(c2ccc(Cl)cc2)OC1c1ccc(Cl)cc1` (racemic) [listing 1 of 2 here], the Ratio IC50 in data set [3] is above 867.

On to `CC(=O)N1N=C(c2ccc([N+](=O)[O-])cc2)OC1c1ccc(Cl)cc1` (stereo not given), for which, in data set [3], the Ratio IC50 was above 822. For the same compound, the “inhibition (INH)” value in data set [2] is listed as “Not Active”. The IC50 in data set [4] was 0.122 µM.

As for `COc1ccc(C2OC(c3ccncc3)=NN2C(C)=O)cc1OC` (stereo not given), the “inhibition (INH)” value in data set [1] and in data set [2] was “Not Active” each time.

As for `CC(=O)N1N=C(c2ccccc2)OC1c1ccc(C)cc1` (stereo in doubt; 4y) [listing 1 of 2 here], in data set [2], the “inhibition (INH)” value is recorded as “Not Active”. The IC50 in data set [4] was determined as 19.4 µM.

Take `COc1ccc(C2OC(c3ccccc3)=NN2C(C)=O)cc1` (stereo not given): the Ratio IC50 in data set [3] was above 19. Further, in data set [2], the “inhibition (INH)” value is given as “Not Active”. The IC50 in data set [4] stood at 5.16 µM.

On to `CC(=O)N1N=C(c2ccc(Br)cc2)OC1c1ccc(Cl)cc1` (stereo in doubt; 4s) [listing 1 of 2 here], for which the “inhibition (INH)” value in data set [2] is listed as “Not Active”. For the same compound, the IC50 in data set [4] was found to be 0.221 µM.

Take `CC(=O)N1N=C(c2ccc(C)cc2)OC1c1ccc(C)cc1` (stereo not given): in data set [3], the Ratio IC50 was above 1.5. Moreover, the “inhibition (INH)” value in data set [2] was “Not Active”. Also, the IC50 in data set [4] amounted to 66.6 µM.

Turning to `CC(=O)N1N=C(c2ccc(C)cc2)OC1c1ccccc1` (stereo not given), the “inhibition (INH)” value in data set [1] and in data set [2] was “Not Active” throughout.

On to `COc1ccc(C2OC(c3ccc(C)cc3)=NN2C(C)=O)cc1OC` (stereo not given), for which the “inhibition (INH)” value in data set [1] and in data set [2] was “Not Active” each time.

For `CC(=O)N1N=C(c2ccccc2)OC1c1ccc(C)cc1` (racemic) [listing 1 of 2 here], in data set [4] (bti-tn-5b1-4), the IC50 is 19.4 µM.

As for `CC(=O)N1N=C(c2ccccc2)OC1c1ccccc1` (stereo not given), the “inhibition (INH)” value in data set [1] and in data set [2] was “Not Active” in each case.

Take `CC(=O)N1N=C(c2ccc(Br)cc2)OC1c1ccc(Cl)cc1` (stereo in doubt; 4s) [listing 2 of 2 here]: the Ratio IC50 in data set [3] was above 453.

For the compound `CC(=O)N1N=C(c2ccccc2)OC1c1ccc([N+](=O)[O-])cc1` (stereo not given), the “inhibition (INH)” value in data set [1] and in data set [2] was “Not Active” in each case.

As for `CC(=O)N1N=C(c2ccc(Br)cc2)OC1c1ccc(Cl)cc1` (racemic) [listing 1 of 2 here], in data set [3], the Ratio IC50 was above 453.

Regarding `CC(=O)N1N=C(c2ccncc2)OC1c1ccccc1` (stereo not given), the “inhibition (INH)” value in data set [1] and in data set [2] was “Not Active” throughout.

On to `COc1ccc(C2OC(c3ccc(C)cc3)=NN2C(C)=O)cc1` (stereo not given), for which the Ratio IC50 in data set [3] was above 1.34. The “inhibition (INH)” value in data set [2] is “Not Active”. The IC50 in data set [4] came out at 74.7 µM.

`CC(=O)N1N=C(c2ccc(C)cc2)OC1c1ccc(Cl)cc1Cl` (stereo not given): the “inhibition (INH)” value in data set [1] and in data set [2] was “Not Active” each time.

In the case of `CC(=O)N1N=C(c2ccc(C)cc2)OC1c1ccc(Cl)cc1` (stereo not given), the “inhibition (INH)” value in data set [1] and in data set [2] was “Not Active” throughout.

Regarding `CC(=O)N1N=C(c2ccc(Br)cc2)OC1c1ccc(Cl)cc1` (racemic) [listing 2 of 2 here], the IC50 in data set [4] (bti-tn-5b1-4) amounted to 0.221 µM.

Regarding `CC(=O)N1N=C(c2ccccc2)O[C@H]1c1ccc(C)cc1`, the “inhibition (INH)” value in data set [1] and in data set [2] was “Not Active” throughout.

As to `CC(=O)N1N=C(c2ccncc2)OC1c1ccc(Cl)cc1` (stereo not given), the “inhibition (INH)” value in data set [1] and in data set [2] was “Not Active” in each case.

Consider `CC(=O)N1N=C(c2ccccc2)OC1c1ccc(C)cc1` (stereo in doubt; 4y) [listing 2 of 2 here], for which, in data set [3], the Ratio IC50 was above 5.2.

Consider `CC(=O)N1N=C(c2ccccc2)OC1c1ccc(N(C)C)cc1` (stereo not given), for which the “inhibition (INH)” value in data set [1] and in data set [2] was “Not Active” in each case.

As to `COc1ccc(C2=NN(C(C)=O)C(c3ccc(Cl)cc3)O2)cc1` (stereo not given), the “inhibition (INH)” value in data set [1] and in data set [2] was “Not Active” throughout.

Take `CC(=O)N1N=C(c2ccc(Cl)cc2)OC1c1ccc(Cl)cc1` (stereo in doubt; 4p) [listing 1 of 2 here]: the “inhibition (INH)” value in data set [2] is “Not Active”. The IC50 in data set [4] was 0.115 µM.

Take `CC(=O)N1N=C(c2ccccc2)OC1c1ccc(F)cc1` (stereo not given): the Ratio IC50 in data set [3] is above 10. In addition, in data set [2], the “inhibition (INH)” value was “Not Active”. The IC50 in data set [4] came out at 9.53 µM.

Turning to `COc1ccc(C2OC(c3ccncc3)=NN2C(C)=O)cc1` (stereo not given), the “inhibition (INH)” value in data set [1] and in data set [2] was “Not Active” each time.

`CC(=O)N1N=C(c2ccc(C)cc2)OC1c1ccc(N(C)C)cc1` (stereo not given): the “inhibition (INH)” value in data set [1] and in data set [2] was “Not Active” each time.

As for `CC(=O)N1N=C(c2ccc(Cl)cc2)OC1c1ccc(Cl)cc1` (stereo in doubt; 4p) [listing 2 of 2 here], the Ratio IC50 in data set [3] is above 867.

For `CC(=O)N1N=C(c2ccccc2)OC1c1ccc(Cl)cc1` (stereo not given), the “inhibition (INH)” value in data set [1] and in data set [2] was “Not Active” each time.

Take `CC(=O)N1N=C(c2ccncc2)OC1c1ccc(Cl)cc1Cl` (stereo not given): the “inhibition (INH)” value in data set [1] and in data set [2] was “Not Active” throughout.

Consider `CC(=O)N1N=C(c2ccccc2)OC1c1ccc(C)cc1` (racemic) [listing 2 of 2 here], for which the Ratio IC50 in data set [3] was above 5.2.

As for `CC(=O)N1N=C(c2ccc(Cl)cc2)OC1c1ccc(Cl)cc1` (racemic) [listing 2 of 2 here], the half-maximal inhibitory concentration (IC50) in data set [4] (bti-tn-5b1-4) was 0.115 µM.

On to `CC(=O)N1N=C(c2ccc(Cl)cc2)O[C@H]1c1ccc(Cl)cc1`, for which the “inhibition (INH)” value in data set [1] and in data set [2] was “Not Active” throughout.

On to `CC(=O)N1N=C(c2ccncc2)OC1c1ccc(N(C)C)cc1` (stereo not given), for which the Ratio IC50 in data set [3] is above 2.14. For the same compound, the “inhibition (INH)” value in data set [2] is “Not Active”. Further, in data set [4], the IC50 turned out to be 46.8 µM.

As for `CC(=O)N1N=C(c2ccc(Br)cc2)O[C@@H]1c1ccc(Cl)cc1`, the Ratio IC50 in data set [3] was above 1210. In addition, the “inhibition (INH)” value in data set [2] is “Not Active”. The IC50 in data set [4] was determined as 0.0825 µM.

For the compound `CC(=O)N1N=C(c2ccncc2)OC1c1ccc(C)cc1` (stereo not given), the “inhibition (INH)” value in data set [1] and in data set [2] was “Not Active” in each case.

As to `CC(=O)N1N=C(c2ccc(Cl)cc2)O[C@@H]1c1ccc(Cl)cc1`, in data set [3], the Ratio IC50 was above 994. Also, the “inhibition (INH)” value in data set [2] was “Not Active”. Besides, in data set [4], the IC50 was found to be 0.101 µM.

Consider `CC(=O)N1N=C(c2ccccc2)O[C@@H]1c1ccc(C)cc1`, for which, in data set [3], the Ratio IC50 is above 12. For the same compound, the “inhibition (INH)” value in data set [2] is “Not Active”. Also, in data set [4], the IC50 stood at 8.46 µM.

One may read the IC50 as the concentration that inhibits the measured activity by half.
